Data as given in ChEMBL document CHEMBL1153867, “Synthesis, biological evaluation and SAR of sulfonamide 4-methoxychalcone derivatives with potential antileishmanial activity” (Eur J Med Chem, 2009).
Calls of active or inactive are those of the source. The calls are words filed in the database; no cut-off is given here.

Tests used:
Leishmania braziliensis [1] = experiment: Antileishmanial activity against Leishmania braziliensis MHOM/BR/75/M2904 promastigotes after 72 hrs; assay type: functional, organism-based; conditions: MHOM/BR/75/M2904, 72 h
Summary of the method: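 Exponential-phase promastigotes at 10×10^6/ml in Schneider's medium with 5% FBS were incubated 72 h at 28 °C with compound dilutions from 100 to 1.6. Amphotericin B (31.25–1000 nM) was the positive control and 1% DMSO the negative control. Live parasites were counted in a Neubauer chamber. IC50 came from linear regression, mean ± standard error of three independent triplicate experiments.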

Trypanosoma cruzi [2] = experiment: Antitrypanosomal activity against Trypanosoma cruzi epimastigotes at 500 uM after 72 hrs
Trypanosoma cruzi [3] = experiment: Antitrypanosomal activity against Trypanosoma cruzi Y epimastigotes at 500 uM after 72 hrs; assay type: functional, organism-based
Leishmania braziliensis [4] = experiment: Antileishmanial activity against Leishmania braziliensis MHOM/BR/75/M2904 amastigotes assessed as reduction in intracellular amastigote after 48 hrs; assay type: functional, organism-based
Summary of the method: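 L. braziliensis axenic amastigotes were made by differentiating stationary-phase promastigotes in Schneider medium with 20% FBS, pH 6.3, at 34 °C for 72 h. J774.A1 cells were infected at 10:1 parasite:cell overnight at 34 °C in RPMI with 20% FBS. Cells were exposed to 1–100 compound for 48 h at 34 °C/5% CO2, Giemsa-stained, and 200 cells counted. Percent inhibition above 25% counted as significant.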

| IC50 (Leishmania braziliensis [1]) [µM] | Structure (SMILES) | Activity (Trypanosoma cruzi [2]) | Activity (Trypanosoma cruzi [3]) | Activity (Leishmania braziliensis [4]) |
| --- | --- | --- | --- | --- |
| 5.6 | CCN(CC)S(=O)(=O)c1cc(/C=C/C(=O)c2ccccc2)ccc1OC | inactive | inactive | – |
| 8.6 | COc1ccc(/C=C/C(=O)c2ccccc2)cc1S(=O)(=O)N(C)C | inactive | inactive | – |
| 16.6 | COc1ccc(/C=C/C(=O)c2ccccc2)cc1 [4-METHOXY CHALCONE] | – | – | – |
| 3.5 | COc1ccc(/C=C/C(=O)c2ccccc2)cc1S(=O)(=O)NCc1ccccc1 | inactive | inactive | Active |
| 0.3 | C[C@@H]1[C@H](O)[C@@H](C)/C=C/C=C/C=C/C=C/C=C/C=C/C=C/[C@H](O[C@@H]2O[C@H](C)[C@@H](O)[C@H](N)[C@@H]2O)C[C@@H]2O[C@](O)(C[C@@H](O)C[C@@H](O)[C@H](O)CC[C@@H](O)C[C@@H](O)CC(=O)O[C@H]1C)C[C@H](O)[C@H]2C(=O)O [AMPHOTERICIN B] | – | – | – |
| 5.9 | COc1ccc(/C=C/C(=O)c2ccccc2)cc1S(=O)(=O)N1CCOCC1 | inactive | inactive | – |
| 69 | COc1ccc(/C=C/C(=O)c2ccccc2)cc1S(=O)(=O)Nc1ccccc1 | inactive | inactive | – |
| 19.6 | N=C(N)c1ccc(OCCCCCOc2ccc(C(=N)N)cc2)cc1 | – | – | – |
| 8.1 | COc1ccc(/C=C/C(=O)c2ccccc2)cc1S(=O)(=O)Nc1ccc(Cl)c(Cl)c1 | inactive | inactive | – |
| 7.5 | COc1ccc(NS(=O)(=O)c2cc(/C=C/C(=O)c3ccccc3)ccc2OC)cc1 | inactive | inactive | – |
| 13 | COc1ccc(/C=C/C(=O)c2ccccc2)cc1S(=O)(=O)N1CCCC1 | inactive | inactive | – |
| 4.6 | COc1ccc(/C=C/C(=O)c2ccccc2)cc1S(=O)(=O)Nc1ccc(Cl)cc1 | inactive | inactive | – |
